Most compounds without a hit are left out; they make up all but 11% or so of the library.
S1P1 ag-PAM = S1P1 (human) agonism or agonism potentiation | P21453 | S1P1 CRE-bla cells, forskolin, beta-lactamase FRET, potentiator mode; S1P1 agonist co-added at EC20, 2 nM; 100% = saturating reference agonist, 0% = basal | activation, % at 9.5 µM | 56,000 compounds, 0.57% hits;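 active = activation above a cutoff set at the mean activation of all tested compounds plus 3 SD, cut at about 54% in these data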;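 also: forskolin at 4 µM as EC80 and the EC20 agonist is SEW2871; 100% = SEW2871 at its EC100 plus forskolin at EC80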
M1 antagonist = antagonists of rat M1 muscarinic receptor | B-score at 10 µM | P08482 | AID 628 | CHO-M1 cells, Fluo-4 calcium, ACh EC80 antagonist mode; stronger effect = lower value | 64,000 compounds, 3.4% hits;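 active = calcium fluorescence response, raw or row-and-column corrected B-score, differing from the plate sample mean either way at a set confidence level, mostly lower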
S1P3 agonist = activates the human S1P3 receptor; 60,000 compounds, 0.1% hits; S1P3 NFAT-BLA reporter cells, agonism, FRET ratio; relative to 1 µM S1P, basal subtracted; activation, % at 4.5 µM;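 active = activation above the screen-wide mean plus 3 SD, cut at about 4.5% in these data, passing the limit was not always enough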
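Assay system: stable CHO line with human S1P3, Gα16, NFAT-BLA reporter; Detection: FRET β-lactamase substrate fluorescence, excitation 405 nm, 460/535 nm emission ratio, background-subtracted; Read-out: percent activation versus median 1 µM S1P response, basal-subtracted, per plate; Incubation: cells plated overnight, compound 4 h 37 °C, substrate 2 h RT.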
TNAP act DEA = human TNAP activation, intermediate phosphate acceptor; P05186; AID 813; 64,000 tested, under 10 active; purified TNAP, CDP-star luminescence, 100 mM DEA, 30 min; stronger effect = higher value; scale: 0 levamisole-inhibited, 1 vehicle-only enzyme; activation factor at 20 µM;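 active = activation factor of at least 2 at 20 µM, relative to controls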
Target sequence (P05186 whole entry, looked up): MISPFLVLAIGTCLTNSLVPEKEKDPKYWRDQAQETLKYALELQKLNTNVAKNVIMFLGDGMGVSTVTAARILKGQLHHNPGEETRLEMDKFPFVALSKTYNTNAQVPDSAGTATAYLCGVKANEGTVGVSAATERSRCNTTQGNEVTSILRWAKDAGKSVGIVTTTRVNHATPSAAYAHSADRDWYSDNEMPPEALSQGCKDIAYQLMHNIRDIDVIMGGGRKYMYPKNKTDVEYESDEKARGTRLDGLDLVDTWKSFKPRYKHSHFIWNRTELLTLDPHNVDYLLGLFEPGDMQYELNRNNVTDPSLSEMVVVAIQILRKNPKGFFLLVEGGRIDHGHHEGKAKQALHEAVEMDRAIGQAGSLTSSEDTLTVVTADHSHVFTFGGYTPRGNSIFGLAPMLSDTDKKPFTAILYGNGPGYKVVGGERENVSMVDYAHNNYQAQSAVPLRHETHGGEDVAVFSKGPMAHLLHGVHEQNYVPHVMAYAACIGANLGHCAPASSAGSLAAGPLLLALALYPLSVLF
M1 ag = agonists of M1 muscarinic receptor. CHO-M1 cells, Fluo-4 calcium fluorescence, agonist mode; stronger effect = higher value. B-score at 10 µM. 64,000 compounds, 3% hits. AID 626;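 active = fluorescence rise, raw or as B-score row- and column-corrected plate score, outside the 99.7% band of its plate's samples, either direction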
D1 mod = allosteric modulators of human D1 dopamine receptor; P21728; 58,000 compounds, 5.9% hits; HEK293 D1, CRE-luciferase, dopamine EC30 potentiation; actives deviate in either direction; B-score at 10 µM;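 active = luminescence count or its row- and column-corrected plate score outside the 99.7% band of the plate's sample wells, on either side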
M1 antag confirm = M1 muscarinic receptor (rat) antagonism, confirmed; shares compounds with M1 antagonist; CHO-M1 cells, Fluo-4 calcium, ACh EC80 antagonism; stronger effect = lower value; calcium response (max-min fluorescence) at 10 µM; 1,700 compounds, 43% hits;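 active = calcium response below the same-plate mean of wells given acetylcholine alone at its 80%-effect dose, minus 3 SD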;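 also: raw fluorescence intensity difference in arbitrary instrument units and not normalized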
mGluR4 antag = selectivity test for M1 antagonists: human mGluR4 receptor. shares compounds with M1 antagonist. CHO-mGluR4 calcium flux, Fluo-4 fluorescence, glutamate EC80; stronger effect = lower value. fluorescence response (max-min) at 10 µM. 1,700 compounds, 0.9% hits. AID 678;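 active = fluorescence response below the plate's average for near-maximal glutamate wells, less 3 SD of those wells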;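 also: raw unnormalized fluorescence span taken in the window right after glutamate addition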
* = called active by the depositor; . = no result shown.

SMILES	S1P1 ag-PAM	M1 antagonist	S1P3 agonist	TNAP act DEA	M1 ag	D1 mod	M1 antag confirm	mGluR4 antag
Cc1sc2ncn(CC(=O)NCCCC(=O)N3CCN(c4ncccn4)CC3)c(=O)c2c1C	-33	-0.52	0	1.1	0.11	0.77	.	.
COc1ccc(C(=O)C(CN2CCCC2)c2ccccc2)cc1 (stereo not given)	48	-7.4*	-5	0.9	0.00053	.	239*	240
COc1ccc(N2C(=O)C3CCCN3C2c2ccc(F)cc2)cc1Cl (stereo not given)	-7	-0.11	0	0.8	1.3	0.17	.	.
CSc1nc2ccc(S(=O)(=O)N3CCOCC3)cc2s1	1	-4.7*	-1	0.9	-0.48	0.22	298*	167
Cc1cc(C)n(-c2nc3ccccc3nc2N2CCN(C(=O)c3ccc(Cl)cc3)CC2)n1	.	-0.014	-1	0.9	0.85	0.59	.	.
CC1CCN(CCc2nc3cc(NS(=O)(=O)c4ccccc4)ccc3n2C)CC1	-1	-6*	0	0.9	1.1	-0.33	415*	262
Cc1ccc(-c2nnn(CC(=O)N3CCN(c4ccccc4)CC3)n2)o1	4	-4.2*	-1	1	-0.2	0.36	641	237
Cc1ccc2cc(CCNC(=O)CC(C)C)c(=O)[nH]c2c1	-26	1.1	0	0.9	0.012	.	.	.
Cn1c(CN2CCCCC2)nc2cc(NC(=O)c3ccccc3)ccc21	-1	-2.8*	0	0.9	0.034	.	472	208
COc1ccc(NC(=O)CSc2nnc(Cc3cccn3C)n2CCc2ccccc2)cc1OC	-34	0.54	5	0.8	0.82	-1.1	.	.
CC(=O)c1c(C)[nH]c(C(=O)Nc2cc(C)ccc2C)c1C	-30	-0.034	0	1	-0.043	-1.9	.	.
CCn1c(CSc2nnc(-c3ccoc3C)n2C)nc2cc(S(=O)(=O)N(C)C)ccc21	13	0.026	0	1	0.41	0.53	.	.
O=C(O)CCN1C(=O)C(=C2CCCCCC2)SC1=S	-3	-0.029	0	0.9	0.0022	-0.72	.	.
Clc1ccc(CSC2=NCCCN2)cc1Cl	10	-4*	-1	0.9	0.1	-0.6	355*	213
O=C(COc1ccccc1Cl)NC(=O)NC1CCCC1	43	-8.7*	-1	0.9	-0.27	-0.17	233*	267
COC(=O)c1oc2c(c1C)C1(CCC2)SCCS1	-3	-6.8*	0	0.9	1.2	1.8	259*	183
Cc1onc(-c2c(F)cccc2Cl)c1C(=O)Nc1nnc(C2CC2)s1	10	-4.1*	-1	1	1.1	.	481*	223
CC(C)(C)c1[nH]nc2c1C(c1cccnc1)C(C#N)=C(N)O2 (stereo not given)	-10	-4.1*	-1	0.9	-0.24	-0.32	569	163*
CC(OC(=O)C1CCN(S(=O)(=O)c2ccccc2)CC1)C(=O)Nc1ncc(Cl)cc1Cl (stereo not given)	27	-1.3*	1	1	-1.7	-0.51	668	250
COc1ccc(NC(=O)c2ccccc2NC(=O)C2CCCO2)cc1 (stereo not given)	2	0.97	-1	0.9	0.49	0.17	.	.
CCOC(=O)C1CCN(C(=O)CSC2=NCCS2)CC1	10	-0.61	-2	1	-0.78	-0.021	.	.
CC(C)CCNC(=O)C(C)N(Cc1ccc(F)cc1)C(=O)c1ccc(CN2CCCCC2)o1 (stereo not given)	11	-3.2*	14	0.9	-0.14	0.0027	595	219
O=C(CSc1nc(-c2cccs2)cc(C(F)(F)F)n1)NCCCn1ccnc1	-10	0.19	-1	.	-0.0028	-1.2	.	.
Cc1cc(=O)oc2cc(OCc3ccc(S(=O)(=O)N4CCOCC4)cc3)ccc12	4	0.26	-2	0.9	-0.34	0.75	.	.
Cc1ccc2cc(C#N)c(NCCCNC(=O)C3CCCO3)nc2c1 (stereo not given)	.	0.64	.	0.9	1.3	3.7	.	.
Cc1ccc(S(=O)(=O)NCC2CCC(C(=O)NCc3ccco3)CC2)cc1 (stereo not given)	-7	.	1	0.9	.	.	.	.
O=C(c1ccco1)N1CCN(C(=O)c2cc3c(=O)oc4ccccc4c3s2)CC1	2	.	0	1	.	0.89	.	.

Bioassay records from PubChem BioAssay.
